According to article PMC4740292 (EBioMedicine, 2015):
Where two headings read alike, the source gives them in different places.

What was measured:
Huh7.5.1 cells = experiment: Cytotoxicity; format: cell-based, human
[1] = test system: JFH-1 genotype 2a infectious virus (HCVcc); conditions: for EC50 / TI (CC50/EC50) / HCVcc infection / HCV entry inhibition (in words): Huh7.5.1
HCVcc-Luc = experiment: Time-of-addition assay, HCVcc-Luc on Huh7.5.1 cells; format: cell-based, Hepatitis C virus; conditions: 2 μM for 3 h, added at indicated time points
Summary of the method: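 Huh7.5.1 cells inoculated with HCVcc-Luc at 37 °C for 3 h. At set time points, test compound at 2 μM (or DMSO) added for 3 h, then removed. Cells kept a further 48 h at 37 °C before luciferase readout. Mean of n = 3 with s.d.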

PHB-CRaf interaction = PHB-CRaf interaction (Homo sapiens, UniProt P35232+Q99623); experiment: Co-IP of Flag-CRaf and V5-tagged PHB1 & 2 in 293T cells; format: cell-based; conditions: 20 nM
Summary of the method: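 Flag-CRaf and V5-tagged PHB1 and PHB2 co-expressed in 293T cells by co-transfection. Cells left untreated or exposed to test compound at 20 nM, then immunoprecipitated with anti-Flag antibody. Co-precipitated PHB1/PHB2 and CRaf detected by immunoblotting.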

CHIKVpp = CHIKVpp infection of Huh7.5.1 cells, luciferase assay; format: cell-based, Chikungunya virus; conditions: Huh7.5.1, Roc-A 10 nM, Fig. S3F
cell surface PHB1 and 2 = cell surface PHB1 and 2 (Homo sapiens, UniProt P35232+Q99623); experiment: Cell surface biotinylation assay, Huh7.5.1 cells; format: cell-based; conditions: 20 nM
PHB1, PHB2, CRaf, Ras = PHB1, PHB2, CRaf, Ras (Homo sapiens, UniProt P35232+Q99623); experiment: Western blotting of cellular PHB1, PHB2, CRaf and Ras in Huh7.5.1 cells; format: cell-based; conditions: 20 nM, 1, 2 and 3 days
[2] = Human liver microsomal stability assay; format: in vitro ADME; conditions: both, human liver microsomes, pH 7.4
[3] = test system: HCV replicon cell line 2-3(+); experiment: HCV replicon cell line 2-3; format: cell-based, Hepatitis C virus (Genotype 1b); conditions: 20 nM, 24, 48 or 72 hours, replicon cells
HCVpp = HCVpp infection of primary human hepatocytes; format: cell-based, Hepatitis C virus; conditions: pretreatment of PHHs at non-cytotoxic concentrations
[4] = compounds incubated with cells for a total of 3 h
[5] = compounds incubated with cells for a total of 48 h

Sequence of PHB-CRaf interaction (P35232 whole entry): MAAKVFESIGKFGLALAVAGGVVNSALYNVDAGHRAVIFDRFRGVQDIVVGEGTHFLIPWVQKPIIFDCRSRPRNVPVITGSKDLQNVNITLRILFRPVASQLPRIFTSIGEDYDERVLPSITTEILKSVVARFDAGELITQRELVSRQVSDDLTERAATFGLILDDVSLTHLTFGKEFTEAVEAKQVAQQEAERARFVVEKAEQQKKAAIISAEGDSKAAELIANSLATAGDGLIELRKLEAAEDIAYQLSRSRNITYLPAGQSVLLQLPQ
Sequence of PHB-CRaf interaction (Q99623 whole entry): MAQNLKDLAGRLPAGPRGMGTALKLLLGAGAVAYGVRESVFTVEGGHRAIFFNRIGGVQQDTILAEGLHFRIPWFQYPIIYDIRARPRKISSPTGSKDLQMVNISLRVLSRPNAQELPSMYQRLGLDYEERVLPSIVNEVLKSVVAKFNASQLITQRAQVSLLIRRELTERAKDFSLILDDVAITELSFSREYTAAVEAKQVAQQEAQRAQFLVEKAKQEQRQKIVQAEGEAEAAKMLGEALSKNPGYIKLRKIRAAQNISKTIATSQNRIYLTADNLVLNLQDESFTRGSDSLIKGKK
Sequence of PHB1, PHB2, CRaf, Ras (P35232 2-272 limits assumed): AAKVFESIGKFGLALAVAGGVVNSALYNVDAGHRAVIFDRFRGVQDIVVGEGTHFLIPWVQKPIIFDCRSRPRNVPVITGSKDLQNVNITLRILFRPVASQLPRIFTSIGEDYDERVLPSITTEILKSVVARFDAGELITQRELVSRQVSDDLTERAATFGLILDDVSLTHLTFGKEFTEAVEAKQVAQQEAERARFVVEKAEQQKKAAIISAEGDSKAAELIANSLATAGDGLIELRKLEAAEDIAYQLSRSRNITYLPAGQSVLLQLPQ
Sequence of PHB1, PHB2, CRaf, Ras (Q99623 2-299 limits assumed): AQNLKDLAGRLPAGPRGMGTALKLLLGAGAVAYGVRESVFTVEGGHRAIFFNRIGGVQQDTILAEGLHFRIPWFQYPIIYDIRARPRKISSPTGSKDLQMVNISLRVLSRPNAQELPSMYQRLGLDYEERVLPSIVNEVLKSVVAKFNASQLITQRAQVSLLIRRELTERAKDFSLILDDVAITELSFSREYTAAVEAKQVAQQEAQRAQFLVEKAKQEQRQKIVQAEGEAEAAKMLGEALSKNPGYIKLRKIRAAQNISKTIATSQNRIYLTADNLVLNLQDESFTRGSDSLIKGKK

Compound	CC50 (Huh7.5.1 cells; [4]) [nM]	EC50 [1, 4] [nM]	TI (CC50/EC50) ([1]; 3 h incubation)	HCVcc infection / HCV entry inhibition (in words) [1]	other results
(+)-rocaglamide [(+) Roc-A]	300000	> 200000			
(+)-aglaroxin C	100000	20000	5a		
CONC(=O)[C@H]1[C@@H](O)[C@@]2(O)c3c(OC)cc(OC)cc3O[C@@]2(c2ccc(OC)cc2)[C@@H]1c1ccccc1 [Compound E2, (-)-NH hydroxamate]					anti-HCV activity by time of addition (HCVcc-Luc): appeared to inhibit HCV no matter when added
(-)-rocaglamide [(−) Roc-A]	50000	1000	50	stronger inhibition on HCV entry than the (+) enantiomer	CC50 (Huh7.5.1 cells; [5]): 300 nM; TI (CC50/EC50) ([1]; 48 h incubation): 75; EC50 [1, 5]: 4 nM
(±)-aglaroxin C [(±) Aglaroxin C (C10)]	10000	100	100		CC50 (Huh7.5.1 cells; [5]): 20 nM; anti-HCV activity by time of addition (HCVcc-Luc): maximal anti-HCV activity when added together with the virus but lost its activity when added 3 h after the infection was initiated; TI (CC50/EC50) ([1]; 48 h incubation): 500; half-maximum effective concentrations (EC50), in words ([1]; JFH-1 genotype 2a infectious virus in cell culture): picomolar; EC50 [1, 5]: 0.04 nM
COc1ccc([C@@]23Oc4cc(OC)cc(OC)c4[C@]2(O)[C@H](O)[C@H](C(=O)N(C)C)[C@H]3c2ccccc2)cc1 [Roc-A, rocaglamide A]				significantly reduced	PHB-CRaf interaction (PHB-CRaf interaction): disrupted the PHB-CRaf interaction; CHIKVpp infection (CHIKVpp): significantly reduced; cell surface expression of PHB1 and 2 (cell surface PHB1 and 2): decreased the cell surface expression of PHB1 and 2; PHB1, 2, Ras and CRaf total protein level (PHB1, PHB2, CRaf, Ras): decreased PHB1, 2, Ras, and CRaf at the total protein level; half-life at 1 µM [2]: 37 min; HCV RNA replication or protein translation [3]: did not inhibit HCV RNA replication or protein translation; HCVpp entry (in words) (HCVpp): suppressed HCVpp entry
(-)-aglaroxin C [(−)-Aglaroxin C]	12000	200	60a	active enantiomer for HCV viral entry inhibition	
